B1: tRNA (parent)
chain: GUUCCGUUGGCGUAAUGGUAACGCGUCUCCCUCCUAAGGAGAAGACUGCGGGUUCGAGUCCCGUACGGAACG

Variants of: B1
Experiment: yeast fitness, log relative to wild type (ln ratio); higher = fitter; tRNA-Arg(CCU), competitive growth, 37 C, 1 M NaCl
Outline: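 In BY4742 missing the chromosomal gene, a combinatorial tRNA-Arg(CCU) variant library was maintained on a HIS3 centromeric plasmid. Selection ran ~6.5 generations (~26.5 h) in SC-HIS 1M NaCl at 37 °C, following 4 generations in SC-HIS at 30 °C, with three outputs per input and variant counts by 125 bp paired-end Illumina sequencing. Fitness is the natural log of a genotype's generations relative to the wild type's, with generations taken as inverse-variance-weighted, OD-scaled log2 output/input frequency.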

Variant | yeast fitness (ln)
ACUCCGUUGGCGUAAUGGUAACGCGUUUCCCUCCUAAGGAGACGACUGCGGGUUCGAGUCCCGUACGGAUUG [G1A U2C C27U A43C A70U C71U] | -0.175
ACUCCGUUGGCGUAAUGGUAACGCGUCUCCCUCCUAAGGAGAAGACUGCGGGUUCGAGUCCCGUACGGAUUG [G1A U2C A70U C71U] | -0.0394
ACUCCGUUGGCGUAAUGGUAACGCGUCUCCCUCCUAAGGAGACGACUGCGGGUUCGAGUCCCGUAUGGAUUG [G1A U2C A43C C66U A70U C71U] | -0.281
ACUCCGUUGGCGUAAUGGUAACGCGUCUCCCUCCUAAGGAGACGAUUGCGGGUUCGAGUCCCGUAAGGGGUG [G1A U2C A43C C46U C66A A69G A70G C71U] | -0.0434
ACUCCGUUGGCGUAAUGGUAACGCGUUUCCCUCCUAAGGAGACGAUUGCGGGUUCGAGUCCCGUACGGGAUG [G1A U2C C27U A43C C46U A69G C71U] | -0.167
ACUCCGUUGGCGUAAUGGUAACGCGUCUCCCUCCUAAGGAGACGACUGCGGGUUCGAGUCCCGUAUGGAGUG [G1A U2C A43C C66U A70G C71U] | -0.272
ACUCCGUUGGCGUAAUGGUAACGCGUUUCCCUCCUAAGGAGACGACUGCGGGUUCGAGUCCCGUACGGAGCG [G1A U2C C27U A43C A70G] | -0.0774
ACUCCGUUGGCGUAAUGGUAACGCGUUUCCCUCCUAAGGAGACGACUGCGGGUUCGAGUCCCGUACGGAUCG [G1A U2C C27U A43C A70U] | -0.111
ACUCCGUUGGCGUAAUGGUAACGCGUCUCCCUCCUAAGGAGACGAUUGCGGGUUCGAGUCCCGUACGGGUUG [G1A U2C A43C C46U A69G A70U C71U] | -0.384
ACUCCGUUGGCGUAAUGGUAACGCGUCUCCCUCCUAAGGAGACGAUUGCGGGUUCGAGUCCCGUACGGGGCG [G1A U2C A43C C46U A69G A70G] | -0.0565
ACUCCGUUGGCGUAAUGGUAACGCGUCUCCCUCCUAAGGAGACGAUUGCGGGUUCGAGUCCCGUACGGGUCG [G1A U2C A43C C46U A69G A70U] | -0.0156
ACUCCGUUGGCGUAAUGGUAACGCGUUUCCCUCCUAAGGAGACGAUUGCGGGUUCGAGUCCCGUACGGAGCG [G1A U2C C27U A43C C46U A70G] | -0.0342
ACUCCGUUGGCGUAAUGGUAACGCGUUUCCCUCCUAAGGAGACGAUUGCGGGUUCGAGUCCCGUACGGAUCG [G1A U2C C27U A43C C46U A70U] | -0.072
ACUCCGUUGGCGUAAUGGUAACGCGUUUCCCUCCUAAGGAGACGAUUGCGGGUUCGAGUCCCGUACGGGUCG [G1A U2C C27U A43C C46U A69G A70U] | -0.0492
ACUCCGUUGGCGUAAUGGUAACGCGUUUCCCUCCUAAGGAGACGAUUGCGGGUUCGAGUCCCGUACGGGGCG [G1A U2C C27U A43C C46U A69G A70G] | -0.178
ACUCCGUUGGCGUAAUGGUAACGCGUCUCCCUCCUAAGGAGACGAUUGCGGGUUCGAGUCCCGUAUGGGGUG [G1A U2C A43C C46U C66U A69G A70G C71U] | -0.417
ACUCCGUUGGCGUAAUGGUAACGCGUUUCCCUCCUAAGGAGACGAUUGCGGGUUCGAGUCCCGUAUGGAUCG [G1A U2C C27U A43C C46U C66U A70U] | -0.0712
ACUCCGUUGGCGUAAUGGUAACGCGUUUCCCUCCUAAGGAGACGAUUGCGGGUUCGAGUCCCGUAUGGAGCG [G1A U2C C27U A43C C46U C66U A70G] | -0.0953
ACUCCGUUGGCGUAAUGGUAACGCGUUUCCCUCCUAAGGAGACGAUUGCGGGUUCGAGUCCCGUAAGGGGUG [G1A U2C C27U A43C C46U C66A A69G A70G C71U] | -0.158

Variant | yeast fitness (ln)
ACUCCGUUGGCGUAAUGGUAACGCGUCUCCCUCCUAAGGAGACGAUUGCGGGUUCGAGUCCCGUACGGAUUG [G1A U2C A43C C46U A70U C71U] | -0.0746
ACUCCGUUGGCGUAAUGGUAACGCGUCUCCCUCCUAAGGAGACGAUUGCGGGUUCGAGUCCCGUACGGGAUG [G1A U2C A43C C46U A69G C71U] | -0.175
ACUCCGUUGGCGUAAUGGUAACGCGUUUCCCUCCUAAGGAGACGACUGCGGGUUCGAGUCCCGUACGGGUCG [G1A U2C C27U A43C A69G A70U] | -0.307
ACUCCGUUGGCGUAAUGGUAACGCGUUUCCCUCCUAAGGAGACGACUGCGGGUUCGAGUCCCGUACGGGGCG [G1A U2C C27U A43C A69G A70G] | -0.275
ACUCCGUUGGCGUAAUGGUAACGCGUCUCCCUCCUAAGGAGAAGACUGCGGGUUCGAGUCCCGUACGGGUUG [G1A U2C A69G A70U C71U] | -0.321
ACUCCGUUGGCGUAAUGGUAACGCGUUUCCCUCCUAAGGAGACGAUUGCGGGUUCGAGUCCCGUAAGGAAUG [G1A U2C C27U A43C C46U C66A C71U] | -0.24
ACUCCGUUGGCGUAAUGGUAACGCGUCUCCCUCCUAAGGAGACGAUUGCGGGUUCGAGUCCCGUAUGGAGUG [G1A U2C A43C C46U C66U A70G C71U] | -0.0729
ACUCCGUUGGCGUAAUGGUAACGCGUCUCCCUCCUAAGGAGACGAUUGCGGGUUCGAGUCCCGUAAGGAGUG [G1A U2C A43C C46U C66A A70G C71U] | -0.0667
ACUCCGUUGGCGUAAUGGUAACGCGUUUCCCUCCUAAGGAGACGAUUGCGGGUUCGAGUCCCGUAAGGAGUG [G1A U2C C27U A43C C46U C66A A70G C71U] | -0.16
ACUCCGUUGGCGUAAUGGUAACGCGUCUCCCUCCUAAGGAGACGAUUGCGGGUUCGAGUCCCGUACGGGGUG [G1A U2C A43C C46U A69G A70G C71U] | -0.00408
ACUCCGUUGGCGUAAUGGUAACGCGUUUCCCUCCUAAGGAGACGAUUGCGGGUUCGAGUCCCGUACGGAUUG [G1A U2C C27U A43C C46U A70U C71U] | -0.221
ACUCCGUUGGCGUAAUGGUAACGCGUCUCCCUCCUAAGGAGACGACUGCGGGUUCGAGUCCCGUAAGGAGUG [G1A U2C A43C C66A A70G C71U] | -0.128
ACUCCGUUGGCGUAAUGGUAACGCGUCUCCCUCCUAAGGAGACGAUUGCGGGUUCGAGUCCCGUAUGGAUUG [G1A U2C A43C C46U C66U A70U C71U] | -0.202
ACUCCGUUGGCGUAAUGGUAACGCGUUUCCCUCCUAAGGAGACGAUUGCGGGUUCGAGUCCCGUAUGGGUUG [G1A U2C C27U A43C C46U C66U A69G A70U C71U] | -0.464
ACUCCGUUGGCGUAAUGGUAACGCGUUUCCCUCCUAAGGAGAAGACUGCGGGUUCGAGUCCCGUACGGAACG [G1A U2C C27U] | -0.0512
ACUCCGUUGGCGUAAUGGUAACGCGUUUCCCUCCUAAGGAGACGAUUGCGGGUUCGAGUCCCGUAUGGGUCG [G1A U2C C27U A43C C46U C66U A69G A70U] | -0.218
ACUCCGUUGGCGUAAUGGUAACGCGUUUCCCUCCUAAGGAGACGAUUGCGGGUUCGAGUCCCGUAUGGGGCG [G1A U2C C27U A43C C46U C66U A69G A70G] | -0.112
ACUCCGUUGGCGUAAUGGUAACGCGUUUCCCUCCUAAGGAGACGAUUGCGGGUUCGAGUCCCGUACGGGUUG [G1A U2C C27U A43C C46U A69G A70U C71U] | -0.215

Reference: the RNAGym collection of RNA variant scans (doi:10.1038/s41586-018-0170-7)
